According to publication PMC9104225 (ACS chemical biology, 2021):
Residues, ends and D or L forms follow the SMILES beside them. *: point of attachment. AMC = Cc1cc(=O)oc2cc(N*)ccc12; Cbz = O=C(OCc1ccccc1)*

Tests used:
Cathepsin K = molecular target: T1, Cathepsin K (Homo sapiens, UniProt P43235); assay: Specificity of inhibitors: cathepsin K activity with Z-Phe-Arg-AMC; assay type: biochemical; conditions: for % inhibition: pH 4.6, at 16 μM (16,000 nM) inhibitor
T1 sequence (P43235 115-329): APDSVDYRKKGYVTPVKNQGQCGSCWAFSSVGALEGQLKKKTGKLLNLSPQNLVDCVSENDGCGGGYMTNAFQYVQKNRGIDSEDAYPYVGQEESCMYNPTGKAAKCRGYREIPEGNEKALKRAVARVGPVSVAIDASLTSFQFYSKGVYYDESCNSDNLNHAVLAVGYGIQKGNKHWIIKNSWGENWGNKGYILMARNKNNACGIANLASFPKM

Cathepsin H = Cathepsin H (Homo sapiens, UniProt P09668); assay: Specificity of inhibitors: cathepsin H activity with Arg-AMC; assay type: biochemical
Sequence of Cathepsin H (P09668 116-335 limits assumed, other chains not shown): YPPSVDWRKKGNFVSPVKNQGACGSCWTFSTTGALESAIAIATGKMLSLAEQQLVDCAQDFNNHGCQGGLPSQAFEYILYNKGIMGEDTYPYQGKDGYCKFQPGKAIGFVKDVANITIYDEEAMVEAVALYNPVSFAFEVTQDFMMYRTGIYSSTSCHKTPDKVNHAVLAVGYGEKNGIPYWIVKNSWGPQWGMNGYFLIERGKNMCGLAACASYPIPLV

Cathepsin S = Cathepsin S (Homo sapiens, UniProt P25774); assay: Specificity of inhibitors: cathepsin S activity with Z-Phe-Arg-AMC; assay type: biochemical; conditions: for % inhibition / IC50: Cathepsin S; for % inhibition: at 16 μM (16,000 nM) inhibitor; for IC50: without pre-incubation
Sequence of Cathepsin S (P25774 115-331): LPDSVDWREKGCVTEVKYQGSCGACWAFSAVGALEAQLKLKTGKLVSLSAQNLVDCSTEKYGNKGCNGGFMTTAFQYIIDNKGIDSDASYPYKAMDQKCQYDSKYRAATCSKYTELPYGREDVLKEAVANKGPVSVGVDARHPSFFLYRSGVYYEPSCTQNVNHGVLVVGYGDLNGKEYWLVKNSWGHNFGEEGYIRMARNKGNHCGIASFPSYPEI

Cathepsin X = Cathepsin X (Homo sapiens, UniProt Q9UBR2); assay type: biochemical; conditions: pH 4.6, without pre-incubation
Sequence of Cathepsin X (Q9UBR2 62-303): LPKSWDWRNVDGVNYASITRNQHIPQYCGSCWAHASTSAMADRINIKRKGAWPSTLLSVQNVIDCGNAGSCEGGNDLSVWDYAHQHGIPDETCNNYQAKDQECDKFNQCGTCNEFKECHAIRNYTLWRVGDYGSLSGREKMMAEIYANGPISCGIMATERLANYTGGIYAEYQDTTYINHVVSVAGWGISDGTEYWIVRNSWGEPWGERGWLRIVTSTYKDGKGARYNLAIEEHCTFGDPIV

Cathepsin L [1] = molecular target: T2, Cathepsin L (Homo sapiens, UniProt P07711); assay: Specificity of inhibitors: cathepsin L activity with Z-Phe-Arg-AMC; assay type: biochemical; conditions: for IC50: pH 4.6, without pre-incubation
T2 sequence (P07711 114-333): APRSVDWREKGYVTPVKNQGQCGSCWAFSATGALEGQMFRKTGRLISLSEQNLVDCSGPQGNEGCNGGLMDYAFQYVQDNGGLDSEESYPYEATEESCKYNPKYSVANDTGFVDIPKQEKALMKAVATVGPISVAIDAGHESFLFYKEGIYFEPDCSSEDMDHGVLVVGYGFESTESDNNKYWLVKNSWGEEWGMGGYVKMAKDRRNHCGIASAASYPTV

cathepsin B [2] = molecular target: T3, cathepsin B (Homo sapiens, UniProt P07858); assay: Cathepsin B inhibition, fluorogenic assay with Z-Phe-Arg-AMC substrate; assay type: biochemical; conditions: for Ki: irreversible inhibitor KI, mean ± SD; for reduction of cathepsin B activity with Z-Phe-Arg-AMC as substrate: 64 nM inhibitor
Cathepsin V [3] = molecular target: T4, Cathepsin V (Homo sapiens, UniProt O60911); assay: Specificity of inhibitors: cathepsin V activity with Z-Phe-Arg-AMC; assay type: biochemical; conditions: for IC50: without pre-incubation
T4 sequence (O60911 114-334): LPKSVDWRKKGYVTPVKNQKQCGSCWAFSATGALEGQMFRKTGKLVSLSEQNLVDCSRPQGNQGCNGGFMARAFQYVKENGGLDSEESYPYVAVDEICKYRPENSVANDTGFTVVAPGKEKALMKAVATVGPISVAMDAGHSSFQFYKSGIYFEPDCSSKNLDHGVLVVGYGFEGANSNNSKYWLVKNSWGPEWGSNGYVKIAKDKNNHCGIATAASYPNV

Cathepsin C = Cathepsin C (Homo sapiens, UniProt P53634); assay: Specificity of inhibitors: cathepsin C activity with Gly-Arg-AMC; assay type: biochemical; conditions: for IC50: Cathepsin C, without pre-incubation
Sequence of Cathepsin C (P53634 25-134 limits assumed): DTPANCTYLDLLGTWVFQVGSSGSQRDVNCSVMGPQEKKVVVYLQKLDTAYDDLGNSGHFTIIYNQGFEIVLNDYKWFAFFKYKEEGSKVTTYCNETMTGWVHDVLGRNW
Sequence of Cathepsin C (P53634 231-394 limits assumed): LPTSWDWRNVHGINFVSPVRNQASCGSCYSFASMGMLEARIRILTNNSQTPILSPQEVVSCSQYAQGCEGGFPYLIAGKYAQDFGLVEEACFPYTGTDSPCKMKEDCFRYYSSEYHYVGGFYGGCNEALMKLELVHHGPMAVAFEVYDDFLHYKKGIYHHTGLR
Sequence of Cathepsin C (P53634 395-463 limits assumed): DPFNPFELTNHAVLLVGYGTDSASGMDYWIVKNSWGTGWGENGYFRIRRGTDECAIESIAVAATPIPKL

Cathepsin L [4] = molecular target: T2, Cathepsin L; assay: Specificity of peptide-AMC substrates: cleavage by cathepsin L; assay type: biochemical
Cathepsin V [5] = molecular target: T4, Cathepsin V; assay: Specificity of peptide-AMC substrates: cleavage by cathepsin V; assay type: biochemical
[6] = molecular target: cathepsin B activity in human neuroblastoma cell lysate (Homo sapiens, UniProt P07858); assay: Cathepsin B activity in neuroblastoma cell homogenate in presence of inhibitors; assay type: biochemical; conditions: 1 μM inhibitor; SHSY5Y homogenate; Z-Arg-Arg-AMC substrate; pH 5.5
Summary of the method: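 SHSY5Y cells were grown in 50% MEMalpha/50% F12-K with 10% heat-inactivated FBS at 37 °C under 5% CO2. They were collected in 0.32 M sucrose and freeze-thawed to give homogenate. CA-074-sensitive activity was taken as cathepsin B. Protein was measured by DC assay. Output is nmol AMC/μg/min, mean ± SD, Student's t-test.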

[7] = molecular target: intracellular cathepsin B in SHSY5Y human neuroblastoma cells (Homo sapiens, UniProt P07858); assay type: cell-based; conditions: 50 μM, 6 hrs
Summary of the method: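 Intact SHSY5Y cells were treated with test compound for 6 h at 37 °C. They were washed 3× in PBS, homogenised in 0.32 M sucrose and freeze-thawed. Cathepsin B activity was taken as the CA-074-sensitive fraction, normalised to DC-assay protein. Output is nmol AMC/μg/min, mean + SD, n=6, t-test.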

cathepsin B [8] = molecular target: T3, cathepsin B; assay: pH profile of cathepsin B activity with peptide-AMC substrates; assay type: biochemical; conditions: substrate 60 μM, pH 2 to 9
Summary of the method: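 Activated cathepsin B (0.04 ng/μL) was run with 60 μM of each peptide-AMC substrate. Buffers were 50 mM citrate phosphate at pH 2.2–7.4 in 0.4-unit steps plus pH 7.2, and 50 mM Tris-HCl at pH 7.4–9.0. Assays ran at 25 °C with ex360/em460. Activity was taken as RFU/sec, the highest slope over 10 consecutive readings. Results are mean ± SEM, n=3.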

[9] = cathepsin B, pH 4.6, without preincubation, Z-Phe-Arg-AMC 40 μM
[10] = cathepsin B, pH 7.2, without preincubation, Z-Phe-Arg-AMC 40 μM
[11] = pH not stated in the sentence for Z-Glu-Lys-AMC, pH 4.6 for Z-Phe-Arg-AMC

SMILES | % inhibition (Cathepsin K) | IC50 (Cathepsin K; pH 4.6, without pre-incubation) [µM] | IC50 (Cathepsin K; pH 7.2, without pre-incubation) [µM] | IC50 (Cathepsin H; pH 4.6, without pre-incubation) [µM] | IC50 (Cathepsin H; pH 7.2, without pre-incubation) [µM] | IC50 (Cathepsin S; pH 4.6) [µM] | IC50 (Cathepsin S; pH 7.2) [µM] | IC50 (Cathepsin X) [µM] | IC50 (Cathepsin L [1]) [µM] | kinact/KI (cathepsin B [2]; cathepsin B, pH 4.6) [M⁻¹ s⁻¹] | Ki (cathepsin B [2]; cathepsin B, pH 4.6) [µM] | IC50 (cathepsin B [2]; [9]) [µM] | kinact/KI (cathepsin B [2]; cathepsin B, pH 7.2) [M⁻¹ s⁻¹] | Ki (cathepsin B [2]; cathepsin B, pH 7.2) [µM] | IC50 (cathepsin B [2]; [10]) [µM] | IC50 (Cathepsin V [3]; Cathepsin V, pH 7.2) [µM] | IC50 (Cathepsin C; pH 4.6) [µM] | IC50 (Cathepsin C; pH 7.2) [µM] | fold more potent for cathepsin B than cathepsin C (IC50) (Cathepsin C; pH 7.2) [fold] | substrate activity for cathepsin L (Cathepsin L [4]; [11]) | further results
Cc1cccc(C)c1C(=O)OCC(=O)C(CCCCN)NC(=O)C(CCC(=O)O)NC(=O)OCc1ccccc1 (stereo not drawn) [Z-Glu-Lys-AOMK] | 10% | > 16 | > 16 | > 16 | > 16 | > 16 | > 16 | > 16 | > 16 | 2000 | 7.9 | 1.1 | 8200 | 2.3 | 0.32 ± 0.045 | > 16 | 8.6 | 12 | 38 |  | % inhibition (Cathepsin S; pH 4.6): 26%; % inhibition (Cathepsin S; pH 7.2): 30%; % inhibition (Cathepsin L [1]; pH 4.6, at 16 μM (16,000 nM) inhibitor): 23%; IC50 (Cathepsin V [3]; Cathepsin V, pH 4.6): 1.9 µM; % inhibition (Cathepsin V [3]; Cathepsin V, pH 7.2, at 16 μM (16,000 nM) inhibitor): 10%
Cc1cc(=O)oc2cc(NC(=O)C(CCCN=C(N)N)NC(=O)C(Cc3ccccc3)NC(=O)OCc3ccccc3)ccc12 (stereo not drawn) [Z-Phe-Arg-AMC, reference compound] (Cbz-Phe-Arg-{AMC}; configuration not given here) |  |  |  |  |  |  |  |  |  |  |  |  |  |  |  |  |  |  |  | cleaved | substrate activity for cathepsin V (Cathepsin V [5]; [11]): cleaved
Cc1cccc(C)c1C(=O)OCC(=O)[C@H](CCCCN)NC(=O)[C@H](CCCN=C(N)N)NC(=O)OCc1ccccc1 [Z-Arg-Lys-AOMK] | no inhibition | > 16 | > 16 | > 16 | > 16 | > 16 | 2.2 | > 16 | > 16 | 1800 | 15 | 1.5 | 110000 | 0.13 ± 0.05 | 0.02 ± 0.0083 | 0.44 | > 16 | 0.85 | 43 |  | inhibition of proteolytic (cathepsin B) activity in cell lysate [6]: completely inhibited; inhibition at 16 μM (Cathepsin H; pH 4.6, at 16 μM inhibitor): no inhibition; fold more potent for cathepsin B than cathepsin S (IC50) (Cathepsin S; pH 7.2): 110 fold; reduction of cathepsin B activity with Z-Phe-Arg-AMC as substrate (cathepsin B [2]; pH 4.6): 5%; reduction of cathepsin B activity with Z-Phe-Arg-AMC as substrate (cathepsin B [2]; pH 7.2): 93%; IC50 (cathepsin B [2]; cathepsin B, pH 6.8): 0.022 µM; fold greater potency at pH 7.2 compared to pH 4.6 (KI values) (cathepsin B [2]; cathepsin B, ratio of KI at pH 4.6 and pH 7.2): 115 fold; cell permeability [7]: cell permeable; fold more potent for cathepsin B than cathepsin V (IC50) (Cathepsin V [3]; pH 7.2): 22 fold
Cc1cc(=O)oc2cc(NC(=O)[C@H](CCCCN)NC(=O)[C@H](CCCNC(=N)N)NC(=O)OCc3ccccc3)ccc12 [Z-Arg-Lys-AMC] (Cbz-Arg-Lys-{AMC}) |  |  |  |  |  |  |  |  |  |  |  |  |  |  |  |  |  |  |  |  | pH of maximal (optimal) hydrolysis by cathepsin B (cathepsin B [8]): 7.8 pH; substrate activity for cathepsin L (Cathepsin L [4]; pH 7.2): no activity; substrate activity for cathepsin V (Cathepsin V [5]; pH 7.2): no activity
CCCNC(=O)[C@H]1O[C@@H]1C(=O)N[C@H](C(=O)N1CCC[C@H]1C(=O)O)[C@@H](C)CC [CA-074, reference compound] |  |  |  |  |  |  |  |  |  |  |  |  |  |  |  |  |  |  |  |  | inhibition of proteolytic (cathepsin B) activity in cell lysate [6]: completely inhibited
Cc1cc(=O)oc2cc(NC(=O)[C@H](CCCCN)NC(=O)[C@H](CCC(=O)O)NC(=O)OCc3ccccc3)ccc12 [Z-Glu-Lys-AMC] (Cbz-Glu-Lys-{AMC}) |  |  |  |  |  |  |  |  |  |  |  |  |  |  |  |  |  |  |  | no activity | pH of maximal (optimal) hydrolysis by cathepsin B (cathepsin B [8]): 4.6 pH; substrate activity for cathepsin V (Cathepsin V [5]; [11]): no activity
